Reference: ChEMBL document CHEMBL1124080, “Potential antitumor agents. 55. 6-Phenylphenanthridine-4-carboxamides: a new class of DNA-intercalating antitumor agents” (J Med Chem, 1988)
Several values for one entry are separate records, joined by “and”; a condition that tells them apart may be missing. Identical values can stand only once. Activity calls are given as the source filed them.

Assays:
P388 [1] = assay: Optimal dose administered intraperitoneally on days 1,5 and 9 after intraperitoneal inoculation of 10e6 P388 leukemia cells in vivo.; format: functional, Mus musculus
Procedure, shortened: (§1)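 Mice inoculated intraperitoneally with 10^6 P388 leukemia cells. Drug given i.p. as a solution in 0.1 mL 30% v/v ethanol/water on days 1, 5 and 9. Optimal dose in mg/kg per day. ILS is the percent increase in lifespan over untreated tumor-bearing controls at that dose; above 20% counted significant. Long-term survival judged at 50 days, groups of six.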

L1210 = assay: Inhibition of growth of murine leukemia (L1210) cells.; format: functional, cell-based; details: Mus musculus
Procedure, shortened: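 Murine leukemia L1210 cells grown in culture with drug for 40 h; IC50 taken as the concentration (nM) giving 50% growth inhibition.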

P388 [2] = assay: The percentage increase in lifespan of compound with P388 tumor bearing controls when treated at optimal dose; format: functional, Mus musculus
Procedure, shortened: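 P388 leukemia: 10^6 cells inoculated intraperitoneally. ILSmax is the percentage lifespan increase over tumor-bearing controls at the optimal dose (mg/kg per day). Groups of six; long-term survivors counted at 50 days; values above 20% considered significant.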

[3] = tested on: Lewis lung carcinoma cell line; assay: Optimal dose administered intraperitoneally to mice infected with Lewis lung carcinoma cells(LL) in vivo.; format: functional, Mus musculus
[4] = tested on: Lewis lung carcinoma cell line; assay: The percentage increase in lifespan of compound with Lewis lung carcinoma tumor bearing controls when treated at OD; Not active; format: functional, cell-based; details: Mus musculus
P388 [5] = assay: Optimal dose following i.p. administration on days 1,5 and 9 after inoculation of 10e6 P388 leukemia cells to mice.; format: functional, Mus musculus; procedure, shortened: as §1
[6] = tested on: poly[d(A-T)] and poly[d(G-C)]; assay: Binding constant for poly[d(A-T)] and poly[d(G-C)] by ethidium bromide displacement
[7] = tested on: Lewis lung carcinoma cell line; assay: Optimal dose administered intraperitoneally to mice infected with Lewis lung carcinoma cells(LL) in vivo; format: functional, Mus musculus
P388 [8] = assay: The percentage increase in lifespan of compound with P388 tumor bearing controls when treated at optimal dose; Not active; format: functional; details: Mus musculus; procedure, shortened: as §1
[9] = tested on: Lewis lung carcinoma cell line; assay: The percentage increase in lifespan of compound with Lewis lung carcinoma tumor bearing controls when treated at OD; format: functional, Mus musculus
Procedure, shortened: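 Lewis lung carcinoma: 10^6 cells inoculated intravenously. ILSmax is the percentage increase in lifespan over tumor-bearing controls at the optimal dose (mg/kg per day). Groups of six; long-term survivors counted at 60 days; values above 40% considered significant.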

[10] = pKa was evaluated; format: physicochemical
Procedure, shortened: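 pKa determined spectrophotometrically in aqueous solution.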

[11] = tested on: Lewis lung carcinoma cell line; assay: OD administered intraperitoneally to mice infected with Lewis lung carcinoma cells(LL) in vivo; format: functional, Mus musculus

## COc1ccc(-c2nc3c(C(=O)NCCN(C)C)cccc3c3ccccc23)cc1.Cl.Cl
P388 [1]
  OD: 65 mg/kg/day
L1210
  IC50: 500 nM
P388 [2]
  ILSmax: 22%
[3]
  OD: 100 mg/kg/day
[4]
  ILSmax: inactive

## CC(=O)Nc1ccc(-c2nc3c(C(=O)NCCN(C)C)cccc3c3ccccc23)cc1
P388 [5]
  OD: 30 mg/kg/day
[6]
  Log K: 6.13 and 6.31
L1210
  IC50: 54 nM
P388 [2]
  ILSmax: 22%
[3]
  OD: 45 mg/kg/day
[4]
  ILSmax: inactive

## CN(C)CCNC(=O)c1cccc2c1nc(-c1ccccn1)c1ccccc12.Cl
P388 [5]
  OD: 65 mg/kg/day
[6]
  Log K: 5.69 and 5.77
[7]
  OD: 65 mg/kg/day
L1210
  IC50: 720 nM
P388 [2]
  ILSmax: 20%

## CN(C)CCNC(=O)c1cccc2c1nc(-c1cccc(Cl)c1)c1ccccc12.Cl.Cl
P388 [5]
  OD: 65 mg/kg/day
[6]
  Log K: 6.41 and 6.56
[7]
  OD: 100 mg/kg/day
L1210
  IC50: 66 nM
P388 [2]
  ILSmax: 88%

## CN(C)CCNC(=O)c1cccc2c1nc(-c1ccc([N+](=O)[O-])cc1)c1ccccc12
P388 [1]
  OD: 65 mg/kg/day
[6]
  Log K: 6.41 and 6.54
L1210
  IC50: 540 nM
P388 [2]
  ILSmax: 65%
[3]
  OD: 65 mg/kg/day
[4]
  ILSmax: inactive

## CN(C)CCCCNC(=O)c1cccc2c1ncc1ccccc12.Cl
P388 [1]
  OD: 100 mg/kg/day
[6]
  Log K: 5.64 and 5.28
L1210
  IC50: 3290 nM

## CN(C)CCNC(=O)c1cccc2c1nc(-c1ccccc1Cl)c1ccccc12.Cl
P388 [5]
  OD: 45 mg/kg/day
P388 [8]
  ILSmax: inactive
[6]
  Log K: 6.45 and 6.6
L1210
  IC50: 2870 nM

## CN(C)CCNC(=O)c1cccc2c1nc(-c1ccc(I)cc1)c1ccccc12.Cl.Cl
P388 [5]
  OD: 65 mg/kg/day
P388 [8]
  ILSmax: inactive
[6]
  Log K: 7.33 and 7.23
[7]
  OD: 65 mg/kg/day
L1210
  IC50: 2240 nM
[4]
  ILSmax: inactive

## CN(C)CCCCNC(=O)c1cccc2c1nc(-c1ccccc1)c1ccccc12.Cl.Cl
P388 [8]
  ILS max: inactive
P388 [1]
  OD: 65 mg/kg/day
[6]
  Log K: 6.59 and 6.4
[7]
  OD: 45 mg/kg/day
L1210
  IC50: 1060 nM
[4]
  ILSmax: inactive

## CN(C)CCNC(=O)c1cccc2c1nc(-c1ccncc1)c1ccccc12.Cl.Cl
P388 [5]
  OD: 100 mg/kg/day
[6]
  Log K: 6.9 and 7
[7]
  OD: 100 mg/kg/day
L1210
  IC50: 14 nM
P388 [2]
  ILSmax: 93%
[4]
  ILSmax: inactive

## CN(C)CCNC(=O)c1cccc2c1nc(-c1ccc(F)cc1)c1ccccc12.Cl.Cl
P388 [5]
  OD: 20 mg/kg/day
[9]
  ILSmax: 45%
[7]
  OD: 45 mg/kg/day
L1210
  IC50: 43 nM
P388 [2]
  ILSmax: 63%

## CN(C)CCNC(=O)c1cccc2c1ncc1ccccc12.Cl.Cl
P388 [5]
  OD: 100 mg/kg/day
[9]
  ILSmax: 117%
[6]
  Log K: 5.9 and 5.61
[7]
  OD: 150 mg/kg/day
L1210
  IC50: 2100 nM
P388 [2]
  ILSmax: 73%
[10]
  pKa: 2.95

## CN(C)CCNC(=O)c1cccc2c1nc(-c1ccc(Cl)cc1)c1ccccc12
P388 [5]
  OD: 45 mg/kg/day
[6]
  Log K: 6.26 and 6.24
[7]
  OD: 65 mg/kg/day
L1210
  IC50: 410 nM
P388 [2]
  ILSmax: 34%
[10]
  pKa: 2.52
[4]
  ILSmax: inactive

## Br.Br.CN(C)CCNC(=O)c1cccc2c1nc(-c1ccc(O)cc1)c1ccccc12.Cl.Cl
P388 [5]
  OD: 65 mg/kg/day
P388 [8]
  ILS max: inactive
[7]
  OD: 65 mg/kg/day
L1210
  IC50: 370 nM
[4]
  ILS max: inactive

## CN(C)CCNC(=O)c1cccc2c1nc(-c1ccccc1)c1ccccc12
P388 [5]
  OD: 45 mg/kg/day
[9]
  ILSmax: 126%
[6]
  Log K: 6.26 and 6.33
[7]
  OD: 65 mg/kg/day
L1210
  IC50: 120 nM
P388 [2]
  ILSmax: 92%
[10]
  pKa: 2.75

## CN(C)CCCNC(=O)c1cccc2c1ncc1ccccc12.Cl.Cl
P388 [5]
  OD: 100 mg/kg/day
[6]
  Log K: 5.74 and 5.37
L1210
  IC50: 3590 nM

## CN(C)CCNC(=O)c1cccc2c1nc(-c1ccc(NS(C)(=O)=O)cc1)c1ccccc12.Cl.Cl
P388 [5]
  OD: 30 mg/kg/day
P388 [8]
  ILSmax: inactive
[6]
  Log K: 6.24 and 6.36
L1210
  IC50: 350 nM
[4]
  ILSmax: inactive
[11]
  OD: 20 mg/kg/day

## CN(C)CCNC(=O)c1cccc2c1nc(-c1ccc(Br)cc1)c1ccccc12
P388 [5]
  OD: 65 mg/kg/day
P388 [8]
  ILS max: inactive
[6]
  Log K: 7.04 and 6.76
L1210
  IC50: 1010 nM
[3]
  OD: 45 mg/kg/day
[4]
  ILSmax: inactive

## CN(C)CCNC(=O)c1cccc2c1nc(-c1ccc(N)cc1)c1ccccc12
P388 [1]
  OD: 30 mg/kg/day
[6]
  Log K: 6.29 and 6.57
L1210
  IC50: 130 nM
P388 [2]
  ILSmax: 27%
[3]
  OD: 45 mg/kg/day
[4]
  ILSmax: inactive

## CN(C)CCNC(=O)c1cccc2c1nc(-c1cccnc1)c1ccccc12.Cl.Cl.Cl
P388 [5]
  OD: 45 mg/kg/day
[9]
  ILSmax: 93%
[6]
  Log K: 6.35 and 6.21
[7]
  OD: 65 mg/kg/day
L1210
  IC50: 13 nM
P388 [2]
  ILSmax: 104%

## CN(C)CCCNC(=O)c1cccc2c1nc(-c1ccccc1)c1ccccc12.Cl.Cl
P388 [5]
  OD: 45 mg/kg/day
[6]
  Log K: 6.5 and 6.11
[7]
  OD: 65 mg/kg/day
L1210
  IC50: 1120 nM
P388 [2]
  ILSmax: 24%
[4]
  ILSmax: inactive
